The values that follow come from ChEMBL document CHEMBL1156780, “6-(Het)aryl-7-deazapurine ribonucleosides as novel potent cytostatic agents” (J Med Chem, 2010).

Structures are written as SMILES.

One assay relates to CCRF-CEM. Nature of the assay: Cytotoxicity against human CCRF-CEM cells after 3 days by XTT assay. Type of assay: functional, cell-based. To be noted: 72 h. Summed up:
(§1)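 Cell viability of CCRF-CEM, HL60 and HeLa cells measured by XTT assay after 72 h incubation with compounds. IC₅₀ taken as mean of 2–4 independent experiments.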
For orientation: Tetrazolium dyes change colour on reduction, which living cells bring about.

A short description of assay [1]: Cytotoxicity against human HeLaS3 cells after 3 days by XTT assay. Type of assay: functional, cell-based. As to conditions: HeLa S3, 72 h.
Assay [2] in a line: Cytostatic activity against human Hs578 cells after 5 days by SRB assay. Type of assay: functional. As to conditions: Hs578, 120 h. Summed up: (§2)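 Cells seeded in RPMI (colon, breast, lung lines), MEM (Du145) or F12K (PC3) with 10% FBS, 37 °C overnight. Day-zero plates fixed with cold 10% TCA. Compounds added as 5-fold serial dilutions for 5 days. Fixed, stained with 0.057% SRB in 1% acetic acid, dye solubilized in 10 mM Tris pH 10.5, A500 read. Growth % corrected for day-0 OD; GIC₅₀ from sigmoidal fit.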
On the technique in general: Sulforhodamine B stains cellular protein and so reports cell mass.

The next assay relates to DU-145. As to the kind of experiment: Cytostatic activity against human DU145 cells after 5 days by SRB assay. To be noted: DU-145, 120 h. Type of assay: functional. Summed up:
as §2

In another assay the test system is HCT-116. Nature of the assay: Cytostatic activity against human HCT116 cells after 5 days by SRB assay. Type of assay: functional. To be noted: HCT-116, 120 h. Summed up:
as §2

In a further assay the test system is A549. Nature of the assay: Cytostatic activity against human A549 cells after 5 days by SRB assay. In kind it is functional. To be noted: A549, 120 h. A digest of the protocol:
as §2

Another assay concerns HL-60. As to the kind of experiment: Cytotoxicity against human HL60 cells after 3 days by XTT assay. In kind it is functional, cell-based. To be noted: HL-60, 72 h. Summed up:
as §1

A word on the IC50: it is the concentration that inhibits the measured activity by half. What is called GI50 is the concentration that inhibits growth by half. High values mean lower sensitivity of the cells, low ones greater sensitivity of the cells. Consider `OC[C@H]1O[C@@H](n2cc(Cl)c3c(-c4ccsc4)ncnc32)[C@H](O)[C@@H]1O`, for which the IC50 with CCRF-CEM was 1000 nM; in assay [1], 340 nM; with HL-60, 1600 nM. Moreover, the 50% growth inhibitory concentration (GI50) stood at 110 nM in assay [2], 18 nM in the assay with DU-145, 100 nM in the assay with HCT-116 and 380 nM in the assay with A549.
As to `OC[C@H]1O[C@@H](n2cc(F)c3c(-c4c[nH]cn4)ncnc32)[C@H](O)[C@@H]1O`, the IC50 with CCRF-CEM was found to be 1800 nM; in assay [1], 12200 nM. Further, the GI50 in assay [2] was 2100 nM; with DU-145, 890 nM; with HCT-116, over 10000 nM; in the assay with A549, over 10000 nM.
Regarding `OC[C@H]1O[C@@H](n2cc(F)c3c(-c4ccoc4)ncnc32)[C@H](O)[C@@H]1O`, the IC50 in the assay on CCRF-CEM amounted to 1000 nM; in assay [1], 170 nM; in the assay with HL-60, 2000 nM. The GI50 was 180 nM in assay [2], 5 nM in the assay on DU-145, 18 nM with HCT-116 and 60 nM with A549.
As for `OC[C@H]1O[C@@H](n2ccc3c(-c4ccccn4)ncnc32)[C@H](O)[C@@H]1O`, the IC50 is 1500 nM in the assay on CCRF-CEM and over 40000 nM in the assay on HL-60. The GI50 is over 10000 nM in assay [2], 390 nM in the assay on DU-145, over 10000 nM with HCT-116 and 4900 nM in the assay on A549.
With `OC[C@H]1O[C@@H](n2ccc3c(-c4c[nH]cn4)ncnc32)[C@H](O)[C@@H]1O`, the IC50 was determined as 710 nM in the assay with CCRF-CEM and 3300 nM in assay [1]. For the same compound, the concentration for 50% growth inhibition (GI50) in assay [2] was found to be 1900 nM; with DU-145, 94 nM; with HCT-116, 3700 nM; with A549, 2600 nM.
As to `OC[C@H]1O[C@@H](n2ccc3c(-c4ccc[nH]4)ncnc32)[C@H](O)[C@@H]1O`, the midpoint of inhibition with CCRF-CEM, the IC50, lay at 10000 nM. In addition, the GI50 in assay [2] was 1300 nM; in the assay with DU-145, 630 nM; in the assay on HCT-116 it was over 10000 nM; in the assay on A549, over 10000 nM.
With `OC[C@H]1O[C@@H](n2ccc3c(-c4ccsc4)ncnc32)[C@H](O)[C@@H]1O`, the concentration for half-maximal inhibition (IC50) in the assay on CCRF-CEM is 4000 nM; with HL-60 it was over 40000 nM. In addition, the GI50 in assay [2] was 710 nM; with DU-145 it was 32 nM; in the assay on HCT-116 it was 220 nM; with A549 it was 630 nM.
With `OC[C@H]1O[C@@H](n2ccc3c(-c4nccs4)ncnc32)[C@H](O)[C@@H]1O`, the IC50 in the assay on CCRF-CEM was 390 nM; in assay [1], 130 nM; in the assay on HL-60 it was 1200 nM. For the same compound, the GI50 came out at 290 nM in assay [2], 19 nM in the assay with DU-145, 480 nM in the assay on HCT-116 and 410 nM in the assay on A549.
Take `OC[C@H]1O[C@@H](n2ccc3c(-c4ccc[se]4)ncnc32)[C@H](O)[C@@H]1O`: the half-maximal inhibitory concentration (IC50) in the assay with CCRF-CEM was found to be 1500 nM; in assay [1], 7400 nM; in the assay on HL-60, 2800 nM. In addition, the concentration for 50% growth inhibition (GI50) in assay [2] worked out at 290 nM; in the assay on DU-145, 28 nM; in the assay on HCT-116, 340 nM; with A549, 230 nM.
On to `OCc1ncnc2c1ccn2[C@@H]1O[C@H](CO)[C@@H](O)[C@H]1O`, for which the values for the IC50 (in the assay with CCRF-CEM; in assay [1]; in the assay with HL-60) were 450 nM, 350 nM and 2200 nM, respectively. Moreover, the concentration for 50% growth inhibition (GI50) in assay [2] turned out to be 53 nM; with DU-145, 30 nM; in the assay on HCT-116 it was 450 nM; with A549, 250 nM.
In the case of `OC[C@H]1O[C@@H](n2ccc3c(-c4cn[nH]c4)ncnc32)[C@H](O)[C@@H]1O`, the IC50 in the assay on CCRF-CEM was determined as 1000 nM; in assay [1], 4100 nM. For the same compound, the GI50 amounted to 3100 nM in assay [2], 75 nM in the assay on DU-145, 5700 nM in the assay with HCT-116 and 6200 nM with A549.
For the compound `OC[C@H]1O[C@@H](n2ccc3c(-c4ccccc4)ncnc32)[C@H](O)[C@@H]1O`, the IC50 with CCRF-CEM was 4000 nM; in assay [1] it was over 40000 nM. Besides, the GI50 in assay [2] was over 10000 nM; in the assay with DU-145 it was 1100 nM; with HCT-116, over 10000 nM; in the assay on A549 it was over 10000 nM.
